Bioassay records: PubChem, Broad Institute
Sampled rows, rich in hits. Any-hit rate of the full collection: about 3.5%.
PGC1a acetyl inh: modulators of PGC1a acetylation. U2OS PGC1a acetylation, AlphaScreen anti-acetyl-lysine; with virally co-expressed GCN5 acetyltransferase. inhibition, % at 15.6 µM. hit rate 0.17% among 350,000. AID 651687;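 active = every replicate shows inhibition of at least 40%; inconclusive = mean inhibition at least 40% but some replicate below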
PglD inh: blocks C. jejuni PglD acetyltransferase activity; hit rate 0.098% among 360,000; inhibition, % at 12.5 µM; purified PglD enzyme, DTNB colorimetric CoA detection; in the data active = inhibition above about 16%, passing the limit was not always enough; inconclusive = no clear call, values can overlap the other calls
DENV2 CPE rescue: inhibitors of DENV2 cytopathic effect | DENV2-infected cells, cytopathic effect rescue, plate reader | CPE inhibition, % at 9.99 µM | hit rate 1.7% among 350,000 | AID 651640; in the data active = CPE inhibition above about 20%, passing the limit was not always enough; inconclusive = no clear call, values can overlap the other calls; tested in BHK-21 cells
FN deposit inh: fibronectin deposition inhibition; AH1F fibroblasts, Alexa488-fibronectin deposition fluorescence, overnight; AID 743247; hit rate 0.086% among 350,000; inhibition, % at 12.6 µM;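 active = mean inhibition across replicates of 30% or more, regardless of how many single replicates reach that level; inconclusive = mean under 30% yet at least half of replicates reach 30%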
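Material: AH1F fibroblast monolayer depositing Alexa488-labelled fibronectin into matrix / Amount: 10000 AH1F cells per well / Signal: fluorescence 485/525 nm / Medium: DMEM, 2% serum / Compound: single dose, pinned / Incubation: 1 h cell adhesion before compound, then overnight fibronectin incubation / Reagent: Alexa488-FN, 24 nM final / Read-out: inhibition of fibronectin deposition signal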
rRNA inh HTS: selective bacterial rRNA inhibition in E. coli; GFP signal change (wild-type ribosome), % (test concentration not listed); E. coli WT GFP vs humanized-ribosome RFP mutants, fluorescence, 24 h; hits give low values; DMSO median 0, no signal -100; AID 720706; hit rate 1.6% among 350,000;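 active = significant combined selectivity score with lowered wild-type GFP, culture density cut under 30%, mutant RFP and density less affected; inactive = any of these conditions unmet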
HIV Env fusion: HIV envelope-mediated fusion inhibition; HeLa-JRFL Env/CEM21 cell fusion, luciferase; AID 651610; hit rate 1.1% among 360,000; inhibition, % at 12.3 µM;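 active = mean replicate inhibition score of at least 50 and every replicate individually at or above 50; inconclusive = only one of the two criteria met; inactive = mean below 50 and not all replicates reaching 50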
Of the large screens only hits and unclear results are named; the others gave an inactive call; [ ] = remark or other dose.

CO[C@@H]1CN(C)C(=O)c2cc(NS(=O)(=O)c3ccccc3)ccc2OC[C@H](C)N(C(=O)NC(C)C)C[C@H]1C	none
Cc1noc(C)c1NC(=O)N(C)C[C@@H]1Oc2ccc(NC(=O)NC3CCCCC3)cc2C(=O)N([C@@H](C)CO)C[C@@H]1C	DENV2 CPE rescue 34 (no result: HIV Env fusion)
CCN1C[C@@H]2[C@@H]3C(=O)N(Cc4ccccc4)C(=O)[C@@H]3[C@](Cc3ccccc3)(C1=O)N2C(=O)c1ccc(C(C)(C)C)cc1	none (no result: PGC1a acetyl inh)
Cc1cccc2cc3c(N)c(C#N)sc3nc12	HIV Env fusion 91 (no result: DENV2 CPE rescue, rRNA inh HTS)
COc1ccc(NC(=O)N(C)C[C@H]2OCCCC[C@@H](C)Oc3ccc(NC(=O)CCCN(C)C)cc3C(=O)N([C@@H](C)CO)C[C@@H]2C)cc1	none (no result: FN deposit inh)
C[C@@H]1CN([C@H](C)CO)C(=O)c2cc(NC(=O)Nc3ccc(F)cc3)ccc2O[C@H]1CN(C)C(=O)Nc1ccc(F)cc1	none (no result: FN deposit inh)
Cc1[nH]nc2c1C1(C(=O)N(Cc3ccc(Cl)cc3)c3ccccc31)C(C#N)=C(N)O2 (stereo not given)	HIV Env fusion 85 (no result: DENV2 CPE rescue, rRNA inh HTS)
COc1ccc(O)c(/C=N/NC(=S)Nc2cccnc2)c1	rRNA inh HTS -28 (no result: PGC1a acetyl inh, PglD inh, FN deposit inh)
O=C(Nc1ccccc1F)N1CCCCN2[C@H](CO)[C@H](c3ccc(C#Cc4cccnc4)cc3)[C@H]2C1	none (no result: FN deposit inh, HIV Env fusion)
COc1ccc(C2=NNC(=Nc3cc(S(=O)(=O)N(C)C)ccc3C)SC2)c(OC)c1	HIV Env fusion 67
C[C@@H]1CCCCO[C@@H](CN(C)S(=O)(=O)c2cn(C)cn2)[C@H](C)CN([C@@H](C)CO)C(=O)c2cc(NS(=O)(=O)c3ccc(Cl)cc3)ccc2O1	DENV2 CPE rescue 28
COc1cc(/C=N/O)ccc1OCc1ccc(C(=O)O)cc1	HIV Env fusion 113 (no result: DENV2 CPE rescue, rRNA inh HTS)
C[C@H]1CN([C@@H](C)CO)C(=O)c2cc(-c3ccccc3)cnc2O[C@H]1CN(C)C	none
CC(c1ccccc1)n1c(Cn2ncc3ccccc3c2=O)n[nH]c1=S (stereo not given)	none
Cc1c(C)c2ccc(OCC(=O)Nc3ccccn3)c(C)c2oc1=O	HIV Env fusion 83 (no result: PGC1a acetyl inh)
O=C(Nc1cccc(F)c1)N1C[C@@H]2[C@H](c3ccccc31)[C@H](CO)N2C(=O)Cc1ccccc1	none (no result: FN deposit inh, HIV Env fusion)
COC(=O)CCC(=O)N(CCN(Cc1ccccc1)C(=O)CCC(=O)OC)Cc1ccccc1	rRNA inh HTS -16 (no result: PGC1a acetyl inh, PglD inh)
CCOC(=O)/C(=N\Nc1ccccc1[N+](=O)[O-])c1csc(N)n1	rRNA inh HTS -26.7 (no result: PglD inh, FN deposit inh)
COCCN(C[C@@H]1[C@H](c2ccccc2)[C@@H](CO)N1C(C)=O)C(=O)c1ccncc1	none (no result: HIV Env fusion)
Cc1ccc(S(=O)(=O)N[C@H]2CC[C@@H](CC(=O)NCCc3ccncc3)O[C@@H]2CO)cc1	none (no result: FN deposit inh)
Cc1cnc(C)c(N2CCN(Cc3nc(-c4cccc(F)c4F)oc3C)CC2)n1	none (no result: PGC1a acetyl inh, PglD inh)
CNC[C@H]1Oc2c(NS(=O)(=O)c3ccc(Cl)cc3)cccc2C(=O)N([C@@H](C)CO)C[C@@H]1C	DENV2 CPE rescue 94 (no result: HIV Env fusion)
O=S(=O)(c1cccs1)N1CCCCN2[C@H](CO)[C@H](c3ccc(Br)cc3)[C@H]2C1	DENV2 CPE rescue 38 (no result: FN deposit inh, HIV Env fusion)
CCCCNC(=S)N1CCN(c2ccc(C(C)=O)cc2)CC1	rRNA inh HTS -21.7 (no result: PGC1a acetyl inh, PglD inh)
C[C@@H]1CN([C@H](C)CO)S(=O)(=O)c2ccc(-c3cncnc3)cc2O[C@H]1CN(C)C	DENV2 CPE rescue 34 (no result: FN deposit inh)
O=C(C[C@@H]1CC[C@H](NC(=O)Cc2cccnc2)[C@H](CO)O1)Nc1ccc(-c2ccccc2)cc1	none
COc1ccc(CNc2cccc3[nH]c(C(F)(F)F)nc23)cc1	none
CC(=O)Nc1ccc(Nc2nc(C)c([N+](=O)[O-])c(Nc3ccccc3)n2)cc1	none (no result: PGC1a acetyl inh, PglD inh, DENV2 CPE rescue, rRNA inh HTS)
O=C(Cc1cccc(NC(=O)C2CCCN(C(=O)C3CCC3)C2)c1)Nc1ccc(C(=O)N2CCOCC2)cc1 (stereo not given)	DENV2 CPE rescue 32 (no result: PGC1a acetyl inh)
Cc1ccc(S(=O)(=O)N[C@H]2C=C[C@@H](CC(=O)NC3CCCCC3)O[C@@H]2CO)cc1	none
C[C@@H]1CN([C@@H](C)CO)C(=O)c2cc(N(C)C)ccc2O[C@@H](C)CCCCO[C@H]1CN(C)C(=O)c1ccncc1	DENV2 CPE rescue inconclusive
COc1cc(NC(=O)Cn2nc(C(F)(F)F)c(Br)c2C)cc([N+](=O)[O-])c1	rRNA inh HTS -15 (no result: PGC1a acetyl inh)
O=C1CN(C(=O)c2ccc(Cl)c(S(=O)(=O)N3CCc4ccccc43)c2)c2ccccc2N1	rRNA inh HTS -35
Cc1ccc(-c2ccc3c(c2)O[C@@H](CN(C)C(=O)C2CCCCC2)[C@H](C)CN([C@H](C)CO)S3(=O)=O)cc1	PGC1a acetyl inh inconclusive, HIV Env fusion 60[16.7 µM] (no result: PglD inh, DENV2 CPE rescue)
Cc1ccc(S(=O)(=O)Nc2cccc(-c3ccc(N4CCCCCC4)nn3)c2)cc1	rRNA inh HTS -23
c1ccc(CNc2ncnc3scc(-c4cccs4)c23)nc1	rRNA inh HTS -27
O=C(Nc1ccccn1)c1ccc(CN(c2ccccc2)S(=O)(=O)c2ccccc2)cc1	none
O=C(NCC[C@H]1CC[C@H](NS(=O)(=O)c2ccccc2)[C@H](CO)O1)c1ccccc1F	none
Cc1noc(C)c1NC(=O)Nc1cccc2c1O[C@H](CN(C)C(=O)Nc1cccc3ccccc13)[C@@H](C)CN([C@H](C)CO)C2=O	PglD inh 16 (no result: FN deposit inh)
COc1ccc(/C=N/NS(=O)(=O)c2ccc(C)cc2)cc1OC(=O)c1ccccc1	none (no result: DENV2 CPE rescue, FN deposit inh, rRNA inh HTS, HIV Env fusion)
NCCCn1c(C(=O)c2cc(Cl)c(N)c(Cl)c2)c2ccc([N+](=O)[O-])cc2[n+]1[O-]	PGC1a acetyl inh 54
Cc1ccc2nc(SCC(=O)Nc3ccc(F)cc3)nc(=O)n2c1	PGC1a acetyl inh 76, DENV2 CPE rescue inconclusive
CN(C(=O)COC(=O)c1ccc([N+](=O)[O-])cc1)c1ccccc1	none (no result: PglD inh)
C[C@H](CO)N1C[C@H](C)[C@H](CN(C)Cc2ccc(C(F)(F)F)cc2)OCCCC[C@H](C)Oc2ccc(NC(=O)NC3CCCCC3)cc2C1=O	HIV Env fusion 72[16.7 µM] (no result: FN deposit inh)
C[C@@H]1CN([C@@H](C)CO)C(=O)c2cc(Br)cnc2O[C@H]1CN(C)CC1CCOCC1	none
Cc1sc(NC(=O)c2sc3nc4c(C)cccc4cc3c2N)c(C#N)c1C	none (no result: PGC1a acetyl inh, DENV2 CPE rescue, FN deposit inh, rRNA inh HTS)
